{"source": "ChEMBL document CHEMBL1143981", "about": "“Exploring the potential of 3'-O-carboxy esters of thymidine as inhibitors of ribonuclease A and angiogenin” (Bioorg Med Chem, 2008)", "key": {"[1]": {"assay": "Inhibition of RNase A by precipitation assay", "outline": "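Yeast tRNA substrate (0.1 mg) in 0.1 M Tris–HCl, pH 7.5, with 5 mM EDTA and 10 µg HSA, 50 µl final. Enzyme (0.2 µM solution) was preincubated with inhibitor (225 µM solution) before addition. Reaction ran at 37 °C for 30 min. It was quenched with ice-cold 1.14 N perchloric acid containing 6 mM uranyl acetate, held on ice 30 min, then centrifuged at 4 °C.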"}, "[2]": {"biological_target": "T1, Ribonuclease pancreatic (Homo sapiens) (UniProt P07998)", "T1 sequence (whole entry)": "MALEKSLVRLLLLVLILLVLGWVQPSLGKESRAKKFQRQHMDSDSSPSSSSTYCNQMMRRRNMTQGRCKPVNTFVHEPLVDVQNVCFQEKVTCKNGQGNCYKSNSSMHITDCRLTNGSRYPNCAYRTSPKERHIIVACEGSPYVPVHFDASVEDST", "assay": "Inhibition of RNase A assessed as tRNA degradation by agarose-gel based assay", "outline": "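RNase A (0.66 µM solution) was preincubated 6 h with 1.5 mM inhibitor solution, 50 µl total. An aliquot was then mixed with yeast tRNA (5.0 mg/ml, freshly dissolved in RNase-free water) for 30 min. Samples ran on 1.1% agarose, and undegraded tRNA was visualized by ethidium bromide staining under UV.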"}, "Ribonuclease pancreatic": {"biological_target": "Ribonuclease pancreatic", "assay": "Activity at RNase A", "outline": "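Spectrophotometric kinetics with 2',3'-cCMP substrate in oligo(vinylsulfonic acid)-free 0.1 M Mes–NaOH, pH 6.0, with 0.1 M NaCl. RNase A was at 10 µM. Substrate ranged 0.14–0.28 mM with inhibitor 0–6.7 µM, or 0.13–0.25 mM with inhibitor 0–62 µM, depending on compound. Inhibition constants came from initial velocities via Eadie–Hofstee plots (V vs V/[S]), using the slopes.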"}}, "note": "The source made the active and inactive calls. The calls are words filed in the database; no cut-off is given here.", "data": [{"smiles": "CC(=O)O[C@H]1C[C@H](n2cc(C)c(=O)[nH]c2=O)O[C@@H]1CO", "values": [{"measurement": "IC50", "setting": "[1]", "value": 197, "unit": "µM"}, {"measurement": "Activity", "setting": "[2]", "value": "Active"}, {"measurement": "Ki", "setting": "Ribonuclease pancreatic", "value": 42, "unit": "µM"}]}, {"smiles": "Cc1cn([C@H]2C[C@H](OP(=O)(O)O)[C@@H](CO)O2)c(=O)[nH]c1=O", "values": [{"measurement": "IC50", "setting": "[1]", "value": 167, "unit": "µM"}, {"measurement": "Ki", "setting": "Ribonuclease pancreatic", "value": 13.2, "unit": "µM"}]}, {"smiles": "Cc1cn([C@H]2C[C@H](OC(=O)c3ccccc3)[C@@H](CO)O2)c(=O)[nH]c1=O", "values": [{"measurement": "IC50", "setting": "[1]", "value": 341, "unit": "µM"}, {"measurement": "Activity", "setting": "[2]", "value": "Active"}, {"measurement": "Ki", "setting": "Ribonuclease pancreatic", "value": 95, "unit": "µM"}]}, {"smiles": "Nc1ccn([C@@H]2O[C@H](CO)[C@@H](OP(=O)(O)O)[C@H]2O)c(=O)n1", "values": [{"measurement": "IC50", "setting": "[1]", "value": 312, "unit": "µM"}, {"measurement": "Activity", "setting": "[2]", "value": "Active"}, {"measurement": "Ki", "setting": "Ribonuclease pancreatic", "value": 103, "unit": "µM"}]}]}
